According to article PMC9199876 (Clinical and Translational Science, 2022):
Where “and” joins values, the source holds several entries; their conditions need not be identical. Equal values may be shown once. Read-outs that look alike come from different tables or passages of the source.

Experiments:
[1] = Safety and tolerability assessment; type: in vivo, humans (healthy adults); conditions: for Number of participants with TEAEs / TEAE: Abdominal pain, upper / TEAE: Cough / TEAE: Dermatitis contact / TEAE: Gastrointestinal disorders / TEAE: Headache / TEAE: Nasal congestion / TEAE: Nervous system disorders / TEAE: Respiratory, thoracic, and mediastinal disorders / TEAE: Sensory disturbance / TEAE: Sinus congestion / TEAE: Skin and subcutaneous tissue disorders / TEAE: Sneezing: n = 12
Method in brief: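 Twelve healthy adults received a single oral 25 mg dose with and without i.v. rifampin 600 mg in crossover. TEAEs were monitored throughout. Vital signs and triplicate 12-lead ECGs were taken at screening (day −28 to −2), predose, and 1, 2, 4, 8 and 48 h post dose in each period. Serum chemistry, hematology and urinalysis were also run. Follow-up included a full physical exam, vital signs and ECG.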

[2] = system: CYP isoforms; conditions: in vitro, clinically relevant dose (0.06 μM); cited from earlier work
[3] = system: OATP1B1/1B3; conditions: in vitro; cited from earlier work
[4] = system: OATP1B1/1B3; conditions: at a clinically relevant dose; cited from earlier work
[5] = system: breast cancer resistance protein (BCRP); conditions: in vitro; cited from earlier work
[6] = system: MATE2-K; conditions: in vitro; cited from earlier work
[7] = Phase I two-way crossover study: plasma pharmacokinetics of trazpiroben and M23; type: in vivo, humans (healthy adults); conditions: for AUC∞, geometric mean (mean CV%) / C max, geometric mean (geometric CV%) / T max, median (min, max) / t 1/2z, mean (SD): plasma trazpiroben; for AUC∞, geometric mean (mean CV%): n = 12
Method in brief: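 Open-label crossover in healthy adults fasted ≥10 h: a single oral 25 mg capsule, alone or right after a 30-min i.v. infusion of 600 mg rifampin, with ≥7-day washout. Parent and metabolite were measured by LC-MS/MS (range 0.1–50.0 ng/ml; BLOQ set to zero). Noncompartmental analysis used actual sampling times.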

[8] = system: MATE2-K; conditions: at a clinically relevant dose; cited from earlier work
[9] = system: CYP2C9; conditions: in vitro, clinically relevant dose (0.06 μM); cited from earlier work
[10] = system: CYP2B6; conditions: in vitro, clinically relevant dose (0.06 μM); cited from earlier work
[11] = ref data on file, cited from earlier work
[12] = system: OAT1; conditions: at a clinically relevant dose; cited from earlier work
[13] = phase II, 51 patients with idiopathic or diabetic gastroparesis; cited from earlier work
[14] = single and multiple doses, healthy men and women; cited from earlier work
[15] = system: OAT3; conditions: at a clinically relevant dose; cited from earlier work
[16] = system: OATP1B1/1B3; experiment: Clinical DDI: effect of single-dose i.v. rifampin; type: in vivo, humans (healthy adults); conditions: plasma trazpiroben; trazpiroben with rifampin relative to trazpiroben alone
Method in brief: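 Healthy fasted adults (n = 12) in a two-way crossover: an oral 25 mg capsule of test compound alone, or given immediately after 600 mg rifampin i.v. over 30 min. Washout was ≥7 days. Plasma parent and metabolite were assayed by validated LC-MS/MS and analysed noncompartmentally. The ANOVA on log-transformed AUC∞ and Cmax gave the LSM difference (B – A), which was exponentiated to give GMRs with 90% CIs.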

[17] = healthy Japanese individuals; cited from earlier work
[18] = system: CYP3A4; conditions: phase I DDI studies; cited from earlier work
[19] = system: CYP2C19; conditions: in vitro, clinically relevant dose (0.06 μM); cited from earlier work
[20] = system: CYP3A; conditions: in vitro, clinically relevant dose (0.06 μM); cited from earlier work
[21] = system: cytosolic NADPH-dependent reductases; conditions: in vitro; cited from earlier work
[22] = system: CYP3A4; conditions: in vitro; cited from earlier work
[23] = system: CYP2D6; conditions: in vitro, clinically relevant dose (0.06 μM); cited from earlier work
[24] = system: MATE1; conditions: in vitro; cited from earlier work
[25] = system: OCT2; conditions: at a clinically relevant dose; cited from earlier work
[26] = trazpiroben 25 mg + rifampin 600 mg
[27] = trazpiroben 25 mg + rifampin 600 mg i.v.
[28] = fasted rats, oral radiolabeled trazpiroben, after 24 h

O=C(O)c1cccc(CN2CN(C3CCCCC3)C3(CCN(CCCC(=O)c4ccccc4)CC3)C2=O)c1 [trazpiroben, Trazpiroben]
serum chemistry, hematology, urinalysis, vital signs, and ECG results ([1]; all participants, throughout the study): remained within normal limits
AE relating to QT prolongation ([1]; current study): no clinically relevant AE relating to QT prolongation
Number of participants with TEAEs ([1]; overall (both treatments)): 6 (50) n (%)
TEAE: Abdominal pain, upper ([1]; overall (both treatments)): 1 (8) n (%)
TEAE: Cough ([1]; overall (both treatments)): 1 (8) n (%)
TEAE: Dermatitis contact ([1]; overall (both treatments)): 1 (8) n (%)
TEAE: Gastrointestinal disorders ([1]; overall (both treatments)): 1 (8) n (%)
TEAE: Headache ([1]; overall (both treatments)): 2 (17) n (%)
TEAE: Nasal congestion ([1]; overall (both treatments)): 1 (8) n (%)
TEAE: Nervous system disorders ([1]; overall (both treatments)): 3 (25) n (%)
TEAE: Respiratory, thoracic, and mediastinal disorders ([1]; overall (both treatments)): 2 (17) n (%)
TEAE: Sensory disturbance ([1]; overall (both treatments)): 1 (8) n (%)
TEAE: Sinus congestion ([1]; overall (both treatments)): 1 (8) n (%)
TEAE: Skin and subcutaneous tissue disorders ([1]; overall (both treatments)): 1 (8) n (%)
TEAE: Sneezing ([1]; overall (both treatments)): 1 (8) n (%)
tolerability ([1]; single agent or in combination with rifampin, healthy participants): well‐tolerated
Number of participants with TEAEs [1, 26]: 2 (17) n (%)
TEAE: Abdominal pain, upper [1, 26]: 0 (0) n (%)
TEAE: Cough [1, 26]: 1 (8) n (%)
TEAE: Dermatitis contact [1, 26]: 0 (0) n (%)
TEAE: Gastrointestinal disorders [1, 26]: 0 (0) n (%)
TEAE: Headache [1, 26]: 1 (8) n (%)
TEAE: Nasal congestion [1, 26]: 1 (8) n (%)
TEAE: Nervous system disorders [1, 26]: 1 (8) n (%)
TEAE: Respiratory, thoracic, and mediastinal disorders [1, 26]: 1 (8) n (%)
TEAE: Sensory disturbance [1, 26]: 0 (0) n (%)
TEAE: Sinus congestion [1, 26]: 0 (0) n (%)
TEAE: Skin and subcutaneous tissue disorders [1, 26]: 0 (0) n (%)
TEAE: Sneezing [1, 26]: 0 (0) n (%)
Number of participants with TEAEs ([1]; trazpiroben 25 mg alone): 6 (50) n (%)
TEAE: Abdominal pain, upper ([1]; trazpiroben 25 mg alone): 1 (8) n (%)
TEAE: Cough ([1]; trazpiroben 25 mg alone): 0 (0) n (%)
TEAE: Dermatitis contact ([1]; trazpiroben 25 mg alone): 1 (8) n (%)
TEAE: Gastrointestinal disorders ([1]; trazpiroben 25 mg alone): 1 (8) n (%)
TEAE: Headache ([1]; trazpiroben 25 mg alone): 2 (17) n (%)
TEAE: Nasal congestion ([1]; trazpiroben 25 mg alone): 0 (0) n (%)
TEAE: Nervous system disorders ([1]; trazpiroben 25 mg alone): 3 (25) n (%)
TEAE: Respiratory, thoracic, and mediastinal disorders ([1]; trazpiroben 25 mg alone): 1 (8) n (%)
TEAE: Sensory disturbance ([1]; trazpiroben 25 mg alone): 1 (8) n (%)
TEAE: Sinus congestion ([1]; trazpiroben 25 mg alone): 1 (8) n (%)
TEAE: Skin and subcutaneous tissue disorders ([1]; trazpiroben 25 mg alone): 1 (8) n (%)
TEAE: Sneezing ([1]; trazpiroben 25 mg alone): 1 (8) n (%)
participants reporting contact dermatitis ([1]; trazpiroben alone): 8%
participants reporting headache ([1]; trazpiroben alone): 17%
participants reporting sensory disturbance ([1]; trazpiroben alone): 8%
participants reporting sinus congestion ([1]; trazpiroben alone): 8%
participants reporting upper abdominal pain ([1]; trazpiroben alone): 8%
severity of TEAEs ([1]; whole study): mild
number of TEAEs recorded ([1]; whole study, 12 participants): 10
deaths, serious AEs, discontinuations due to an AE ([1]; whole study, trazpiroben alone and with rifampin): no deaths, serious AEs, or discontinuations due to an AE
induction of CYP isoforms [2]: does not induce
substrate of OATP1B1/1B3 [3]: substrate
inhibitor of OATP1B1/1B3 [4]: not an inhibitor
substrate of BCRP [5]: not a substrate
substrate of MATE2-K [6]: not a substrate
participants with detectable levels of plasma trazpiroben ([7]; 0.5 h, co-administered with rifampin): all participants
participants with detectable levels of plasma trazpiroben ([7]; 0.5 h after trazpiroben alone): 92%
participants with detectable levels of plasma trazpiroben ([7]; 12 h after trazpiroben alone): 92%
participants with detectable levels of plasma trazpiroben ([7]; 16 h after trazpiroben alone): 42%
participants with detectable levels of plasma trazpiroben ([7]; 16 h post dose, trazpiroben + rifampin): 83%
AUC∞, geometric mean (mean CV%) ([7]; single oral trazpiroben 25 mg alone): 32.7 ng*h/ml and 32.68 (23.9) ng*h/ml
C max, geometric mean (geometric CV%) [7, 27]: 89.62 (68.6) ng/ml
T max, median (min, max) [7, 27]: 1.002 (0.49, 2.00) h
t 1/2z, mean (SD) [7, 27]: 2.028 ± 0.3449 h
C max, geometric mean (geometric CV%) ([7]; trazpiroben 25 mg alone): 14.37 (38.7) ng/ml
T max, median (min, max) ([7]; trazpiroben 25 mg alone): 1.037 (0.50, 2.00) h
t 1/2z, mean (SD) ([7]; trazpiroben 25 mg alone): 4.229 ± 3.7897 h
AUC∞, geometric mean (mean CV%) ([7]; trazpiroben 25 mg oral + rifampin 600 mg i.v.): 168.5 (49.9) ng*h/ml
CL/F, geometric mean (geometric CV%) [7, 27]: 148.4 (49.9) L/h
V z/F, geometric mean (geometric CV%) [7, 27]: 428.1 (49.9) L
CL/F, geometric mean (geometric CV%) ([7]; trazpiroben 25 mg alone): 765.1 (23.9) L/h
V z/F, geometric mean (geometric CV%) ([7]; trazpiroben 25 mg alone): 3469 (70.7) L
inhibitor of MATE2-K [8]: not an inhibitor
inhibition of CYP2C9 [9]: does not inhibit
inhibition of CYP2B6 [10]: does not inhibit
dosed radioactivity excreted in bile ([11]; bile duct cannulated rats): ~ 86%
dosed radioactivity excreted in feces ([11]; bile duct cannulated rats): 11%
dosed radioactivity excreted in urine ([11]; bile duct cannulated rats): 5%
dosed radioactivity excreted in feces [11, 28]: ~ 94%
dosed radioactivity excreted in urine [11, 28]: 6%
inhibitor of OAT1 [12]: not an inhibitor
safety signals [13]: did not identify any safety signals
tolerability [14]: well‐tolerated
inhibitor of OAT3 [15]: not an inhibitor
AUC∞ geometric mean ratio (90% CI) [16]: 5.16 (4.25–6.25) fold
C max geometric mean ratio (90% CI) [16]: 6.24 (4.62–8.42) fold
tolerability [17]: well‐tolerated
sensitivity to CYP3A4 inhibition [18]: relatively insensitive
inhibition of CYP2C19 [19]: does not inhibit
inhibition of CYP3A [20]: does not inhibit
share of metabolism via non-CYP cytosolic NADPH-dependent reductases (to M23) [21]: 56.7%
share of metabolism via CYP3A4 [22]: 25.8%
inhibition of CYP2D6 [23]: does not inhibit
substrate of MATE1 [24]: not a substrate
inhibitor of OCT2 [25]: not an inhibitor
